Assay results taken from ChEMBL document CHEMBL5352442, “Structure-based design, synthesis and evaluation of a novel family of PEX5-PEX14 interaction inhibitors against Trypanosoma” (Eur J Med Chem, 2022).

Columns and labels:
[1] = Binding affinity to Ni-NTA-ATTO647-labeled N-terminal His-tagged Trypanosoma brucei PEX14 (19 to 84 residues) expressed in Escherichia coli BL21 assessed as dissociation constant by MST assay
How it was run: (§1)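 PEX14 N-terminal domain (aa 19–84, N-His), purified by Ni-NTA and then SEC in PBS, labeled with Ni-NTA-ATTO647 at protein:label 2:1 for 1 h at room temperature in the dark. Buffer: 50 mM Tris-HCl pH 7.4, 150 mM NaCl, 10 mM MgCl2, 0.0125% Tween 20. Labeled protein 200 nM with inhibitor serial dilution, 5% DMSO. Triplicates; Kd from MST fit; mean of n = 3.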

[2] = Binding affinity to Ni-NTA-ATTO647-labeled N-terminal His-tagged Trypanosoma cruzi PEX14 (19 to 84 residues) expressed in Escherichia coli BL21 assessed as dissociation constant by MST assay; how it was run: as §1
[3] = Inhibition of biotinylated PEX5 (unknown origin)/N-terminal His-tagged Trypanosoma cruzi PEX14 (19 to 84 residues) expressed in Escherichia coli BL21 by AlphaScreen assay
How it was run: (§2)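 Streptavidin donor and Ni-chelate acceptor beads each 5 μg/mL. Inhibitor serial dilutions at constant 5% DMSO.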

[4] = test system: Trypanosoma brucei brucei; test: Trypanocidal activity against bloodstream form of Trypanosoma brucei brucei incubated for 66 hrs by resazurin dye based assay; type: functional, organism-based
How it was run: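 T. b. brucei Lister 427 bloodstream form in HMI-11 with 10% FBS, 37 °C, 5% CO2. Ten-point 1:1 serial dilutions in quadruplicate; final 2×10^3 parasites/mL. After 66 h, resazurin was added and plates incubated to 72 h. Fluorescence ex 530/em 585 nm, medium background subtracted, survival normalized to no-compound well. IC50 from sigmoidal nonlinear regression.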

[5] = Inhibition of biotinylated PEX5 (unknown origin)/N-terminal His-tagged Trypanosoma brucei PEX14 (19 to 84 residues) expressed in Escherichia coli BL21 by AlphaScreen assay; how it was run: as §2

SMILES	Kd [1] [µM]	Kd [2] [µM]	EC50 [3] [µM]	IC50 [4] [µM]	EC50 [5] [µM]
CCN1C(=O)c2ccccc2Oc2cc(NC(=O)Cc3ccc(F)cc3)ccc21	131	124	4590	8.12	875
CCN1C(=O)c2ccccc2Oc2cc(NC(=O)Cc3ccc(Cl)cc3)ccc21	385	2800	2370	5.39	54
CCN1C(=O)c2ccccc2Oc2cc(NS(=O)(=O)c3ccccc3)ccc21	20	12	778	7.1	935
CCN1C(=O)c2ccccc2Sc2cc(NC(=O)Cc3ccc(F)cc3)ccc21	951	56	637	5.4	230
CCN1C(=O)c2ccccc2Oc2cc(NC(=O)Cc3cccc(Cl)c3)ccc21	44	64	2930	7.38	500
CCN1C(=O)c2ccccc2Oc2cc(NC(=O)Cc3cscn3)ccc21	61000	1700	–	57.5	–
CCN1C(=O)c2ccccc2Oc2cc(NC(=O)Oc3ccccc3)ccc21	232	100000	3590	52.8	250
CCN1C(=O)c2ccccc2Oc2cc(NC(=O)Cn3nnc4ccccc43)ccc21	14	3	13000	7.9	351
CCN1C(=O)c2ccccc2Oc2cc(NS(=O)(=O)Cc3ccccc3)ccc21	158	252	6830	19.4	3630
CCN1C(=O)c2ccccc2Oc2cc(NC(=O)Cc3cccc4ccccc34)ccc21	147	42	4520	6.35	69
CC(C)N1C(=O)c2cccnc2[S+]([O-])c2cc(NC(=O)Cc3ccc(F)cc3)ccc21 (stereo unspecified)	–	–	–	–	1730
CCN1C(=O)c2ccccc2Oc2cc(NC(=O)Cc3cccnc3)ccc21	1460	3450	1230	29.4	843
CCN1C(=O)c2ccccc2Oc2cc(NC(=O)Cc3ccsc3)ccc21	29	9	2360	8.3	825
CCN1C(=O)c2ccccc2Oc2cc(NC(=O)[C@@H](N)c3ccccc3)ccc21	625	10200	421	13.4	253
CS(=O)(=O)N1C(=O)c2ccccc2Oc2cc(NC(=O)Cc3ccc(F)cc3)ccc21	2	3000	10300	19.3	422
CCN1C(=O)c2ccccc2Oc2cc(NC(=O)Cc3c[nH]c4ccccc34)ccc21	13	9	677	13.7	109
COC(=O)N1C(=O)c2ccccc2Oc2cc(NC(=O)Cc3ccc(F)cc3)ccc21	369	258	–	7.7	480
CCN1C(=O)c2ccccc2Oc2cc(NC(=O)[C@@H](NC(=O)OC(C)(C)C)c3ccccc3)ccc21	380	2	1610	58.5	318
CC(C)N1C(=O)c2cccnc2Sc2cc(NC(=O)Cc3ccc(F)cc3)ccc21	24	5	2290	0.86	1050
O=C(Cc1ccc(F)cc1)Nc1ccc2c(c1)Oc1ccccc1C(=O)N2	–	–	551	20.7	11000
COC(=O)CN1C(=O)c2ccccc2Oc2cc(NC(=O)Cc3ccc(F)cc3)ccc21	–	–	4590	11.6	7230
CCN1C(=O)c2ccccc2Oc2cc(NC(=O)Cc3ccccc3)ccc21	–	–	788	13.3	1090
CCN1C(=O)c2ccccc2Oc2cc(NC(=O)Cc3cnccn3)ccc21	840	–	1930	47.6	741
